From ChEMBL document CHEMBL4152200, “Targeting the entrance channel of NNIBP: Discovery of diarylnicotinamide 1,4-disubstituted 1,2,3-triazoles as novel HIV-1 NNRTIs with high potency against wild-type and E138K mutant virus” (Eur J Med Chem, 2018) come the findings set out here.

Structures are written as SMILES. Bounds are passed on as bounds.

The test system of series [1] is Human immunodeficiency virus 1. The experiment in a line: Antiviral activity against HIV1 harboring reverse transcriptase E138K mutant infected in human MT4 cells assessed as inhibition of viral replication after 5 days by MTT assay. It is filed as functional, organism-based. The note with it: Human immunodeficiency virus 1, MT4, 120 h. (Tetrazolium dyes change colour on reduction, which living cells bring about.)

Series [2] relates to Human immunodeficiency virus 1. The experiment in a line: Antiviral activity against HIV1 harboring reverse transcriptase Y188L mutant infected in human MT4 cells assessed as inhibition of viral replication after 5 days by MTT assay. It is filed as functional, organism-based. The note with it: Human immunodeficiency virus 1, MT4, 120 h. An outline of the steps:
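MT-4 cells in exponential growth, resuspended into wells holding HIV-1 stock (IIIB, RES056 K103N/Y181C, F227L/V106A, L100I, K103N, E138K, Y181C or Y188L) at 100–300 CCID₅₀, or into mock-infected wells. Viability read by MTT reduction to formazan, measured spectrophotometrically 5 days post-infection. EC₅₀ is the concentration giving 50% protection against virus-induced cytotoxicity.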

Series [3] is described as follows: Selectivity index, ratio of CC50 for human MT4 cells to EC50 for HIV1 harboring reverse transcriptase E138K mutant. It is filed as toxicity. The settings on record: read-out: Ratio CC50/EC50. Summed up: (§1)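 SI is CC₅₀ divided by EC₅₀, both by MTT after 5 days in MT-4 cells. CC₅₀ comes from mock-infected cultures run in parallel and is the concentration reducing their viability by 50%. EC₅₀ comes from cultures infected with the given mutant strain at 100–300 CCID₅₀.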

A short description of series [4]: Selectivity index, ratio of CC50 for human MT4 cells to EC50 for HIV1 harboring reverse transcriptase Y181C mutant. It is filed as toxicity. The settings on record: read-out: Ratio CC50/EC50. Summed up: as §1
The test system of series [5] is Human immunodeficiency virus 1. The experiment in a line: Resistance factor, ratio of EC50 for HIV1 harboring reverse transcriptase F227L/V106A mutant to EC50 for wild-type HIV-1 3B. It is filed as functional. Summed up: (§2)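 Resistance fold is EC₅₀ against the mutant strain divided by EC₅₀ against WT IIIB. Both EC₅₀ values come from the 5-day MTT protection assay in MT-4 cells infected with 100–300 CCID₅₀ of virus.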

A short description of series [6]: Selectivity index, ratio of CC50 for human MT4 cells to EC50 for HIV1 harboring reverse transcriptase Y188L mutant. It is filed as toxicity. The settings on record: read-out: Ratio CC50/EC50. An outline of the steps: as §1
For series [7], the system named is Human immunodeficiency virus 1. The experiment in a line: Antiviral activity against HIV1 harboring reverse transcriptase F227L/V106A double mutant infected in human MT4 cells assessed as inhibition of viral replication after 5 days by MTT assay. It is filed as functional, organism-based. The note with it: Human immunodeficiency virus 1, MT4, 120 h.
In series [8] the test system is MT4. The experiment in a line: (§3) Cytotoxicity against human MT4 cells assessed as decrease in cell viability after 5 days by MTT assay. It is filed as cell-based. The note with it: mt4, 120 h. An outline of the steps: (§4)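 Mock-infected MT-4 cells, exponentially growing, seeded with compound in culture medium without virus; run in parallel with the antiviral assay. Viability read spectrophotometrically by MTT reduction five days later.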

Series [9] relates to Human immunodeficiency virus 1. The experiment in a line: Antiviral activity against HIV-1 RES056 harboring reverse transcriptase K103N/Y181C double mutant infected in human MT4 cells assessed as inhibition of viral replication after 5 days by MTT assay. The note with it: Human immunodeficiency virus 1, RES056, MT4, 120 h. It is filed as functional, organism-based.
The test system of series [10] is Human immunodeficiency virus 1. The experiment in a line: Resistance factor, ratio of EC50 for HIV1 harboring reverse transcriptase Y188L mutant to EC50 for wild-type HIV-1 3B. It is filed as functional. An outline of the steps: as §2
The subject of series [11] is Human immunodeficiency virus 1. Nature of the series: Resistance factor, ratio of EC50 for HIV1 harboring reverse transcriptase K103N mutant to EC50 for wild-type HIV-1 3B. It is filed as functional. An outline of the steps: as §2
The test system of series [12] is Human immunodeficiency virus 1. The experiment in a line: Antiviral activity against HIV1 harboring reverse transcriptase Y181C mutant infected in human MT4 cells assessed as inhibition of viral replication after 5 days by MTT assay. The settings on record: Human immunodeficiency virus 1, MT4, 120 h. It is filed as functional, organism-based.
For series [13], the system named is Human immunodeficiency virus 1. The experiment in a line: Antiviral activity against wild-type HIV-1 3B infected in human MT4 cells assessed as inhibition of viral replication after 5 days by MTT assay. It is filed as functional, organism-based. The note with it: Human immunodeficiency virus 1, 3B, MT4, 120 h.
The test system of series [14] is TZM. Nature of the series: Cytotoxicity against human TZM-bl cells by CytoTox-Glo reagent-based assay. It is filed as cell-based. An outline of the steps:
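TZM-bl cells exposed to compound at various concentrations. Cytotoxicity measured by CytoTox-Glo assay.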

In series [15] the test system is Human immunodeficiency virus 1. Nature of the series: Antiviral activity against HIV1 harboring reverse transcriptase K103N mutant infected in human MT4 cells assessed as inhibition of viral replication after 5 days by MTT assay. It is filed as functional, organism-based. The settings on record: Human immunodeficiency virus 1, MT4, 120 h.
Series [16] has as its system Human immunodeficiency virus 1. Nature of the series: Resistance factor, ratio of EC50 for HIV1 harboring reverse transcriptase Y181C mutant to EC50 for wild-type HIV-1 3B. It is filed as functional. An outline of the steps:
as §2

Series [17] can be described thus: Selectivity index, ratio of CC50 for human TZM-bl cells to EC50 for wild-type HIV-1 NL4-3 infected in human TZM-bl cells. It is filed as toxicity, cell-based. The settings on record: read-out: Ratio CC50/EC50. An outline of the steps: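 SI is CC₅₀ divided by EC₅₀ in TZM-bl cells. CC₅₀ from CytoTox-Glo assay, averaged from two independent tests. EC₅₀ from single-round infection with 800 TCID₅₀ NL4-3, luciferase luminescence read at 2 days and expressed relative to virus controls.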

Series [18] deals with Human immunodeficiency virus type 1 reverse transcriptase (Human immunodeficiency virus 1, UniProt Q72547). Nature of the series: Inhibition of wild-type HIV1 reverse transcriptase assessed as decrease in digoxigenin and biotin-dUTP incorporation in to DNA using poly(A)/oligo(dT)15 as template/primer after 1 hr by ELISA. An outline of the steps: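 Kit ELISA on wild-type HIV-1 RT with poly(A)·oligo(dT)15 as template/primer and digoxigenin- and biotin-labelled dUTP. Incorporated label detected with peroxidase-conjugated anti-digoxigenin antibody and ABTS substrate. IC₅₀ is the concentration inhibiting biotin-dUTP incorporation by 50%.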
Background: ELISA stands for enzyme-linked immunosorbent assay.

The test system of series [19] is Human immunodeficiency virus 1. Nature of the series: Resistance factor, ratio of EC50 for HIV1 harboring reverse transcriptase E138K mutant to EC50 for wild-type HIV-1 3B. It is filed as functional. Summed up:
as §2

Series [20] is described as follows: Selectivity index, ratio of CC50 for human MT4 cells to EC50 for HIV1 harboring reverse transcriptase L100I mutant. The settings on record: read-out: Ratio CC50/EC50. It is filed as toxicity. Summed up:
as §1

Series [21] is described as follows: Selectivity index, ratio of CC50 for human MT4 cells to EC50 for HIV1 harboring reverse transcriptase K103N mutant. It is filed as toxicity. The settings on record: read-out: Ratio CC50/EC50. Summed up: as §1
Series [22] has as its system Human immunodeficiency virus 1. Nature of the series: Antiviral activity against wild-type HIV-1 NL4-3 infected in human TZM-bl cells assessed as inhibition of viral replication after 2 days by bright Glo-luciferase reporter gene assay. It is filed as functional, organism-based. The note with it: Human immunodeficiency virus 1, NL4-3, TZM-bl, 48 h. An outline of the steps:
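TZM-bl cells infected with 800 TCID₅₀ of NL4-3 in the presence of a range of compound concentrations; single-round infection. After 2 days medium removed, Bright-Glo added and luminescence read. EC₅₀ is the concentration giving a 50% fall in relative light units relative to virus-control wells. Mean ± SD from at least triplicate.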
In general terms: In a reporter assay the amount or activity of a reporter protein is the signal.

Series [23] relates to Human immunodeficiency virus 1. The experiment in a line: Antiviral activity against HIV1 harboring reverse transcriptase L100I mutant infected in human MT4 cells assessed as inhibition of viral replication after 5 days by MTT assay. It is filed as functional, organism-based. The note with it: Human immunodeficiency virus 1, MT4, 120 h.
Series [24] has as its system Human immunodeficiency virus 1. The experiment in a line: Resistance factor, ratio of EC50 for HIV1 harboring reverse transcriptase L100I mutant to EC50 for wild-type HIV-1 3B. It is filed as functional. Summed up: as §2
A short description of series [25]: Selectivity index, ratio of CC50 for human MT4 cells to EC50 for HIV1 harboring reverse transcriptase F227L/V106A mutant. The settings on record: read-out: Ratio CC50/EC50. It is filed as toxicity. An outline of the steps:
as §1

Series [26] can be described thus: Selectivity index, ratio of CC50 for human MT4 cells to EC50 for wild-type HIV1 3B. It is filed as toxicity. The note with it: read-out: Ratio CC50/EC50. An outline of the steps:
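Wild-type HIV-1 IIIB at 100–300 CCID50 added to MT-4 cells with compound, with mock-infected wells in parallel. MTT viability was read at day 5. […] SI = CC50/EC50.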

A short description of series [27]: as §3. It is filed as cell-based. The note with it: MT4 cells. Summed up: as §4

For `Cc1cc(C)c(Oc2cc(Nc3ccc(C#N)cc3)ncc2C(=O)NCc2cn(CC(=O)N3CCOCC3)nn2)c(C)c1`, the EC50 in series [1] stood at 27 nM; in series [2] it was 7160 nM; in series [7], 610 nM; in series [9] it was 15700 nM; in series [12], 240 nM; in [13] it was 20 nM. The EC50 in series [15] worked out at 380 nM; in series [22], 20 nM; in series [23] it was 6130 nM. Further, the selectivity ratio in [3] was 6800; in [4] it was 761; in series [6], 25; in series [17] it was above 10.8; in [20], 30; in series [21] it was 473. Besides, in series [25], the selectivity ratio came out at 297. Further, the “Ratio EC50” value in [5] is 30.5; in series [10], 358; in [11], 19; in series [16], 12; in [19], 1.4; in series [24], 306.5. For the same molecule, the CC50 in [8] is 181000 nM; in series [14], above 215000 nM. For the same molecule, the IC50 in [18] is 1570 nM.

For `Cc1cc(C)c(Oc2cc(Nc3ccc(C#N)cc3)ncc2C(=O)NCc2cn(CC(=O)N3CCCC3)nn2)c(C)c1`, the EC50 came out at 14 nM in series [1]; 1480 nM in series [2]; 240 nM in series [7]; 1430 nM in [9]; 85 nM in series [12]; 20 nM in series [13]. In addition, the EC50 in series [15] was 270 nM; in series [22], 24 nM; in [23], 960 nM. Also, the selectivity ratio in series [3] is 4190; in [26], 2900; in series [4] it was 686; in [6] it was 39; in series [17], above 9.2; in series [20], 60. In addition, the selectivity ratio in series [21] amounted to 214; in series [25], 245. The “Ratio EC50” value in series [5] stood at 12; in [10] it was 74; in [11], 13.5; in [16] it was 4.3; in series [19], 0.7; in series [24] it was 48. In addition, the CC50 is 58100 nM in series [8] and above 221000 nM in series [14]. In [18], the IC50 is 2700 nM.

`O=C1Nc2ccc(Cl)cc2[C@@](C#CC2CC2)(C(F)(F)F)O1` [EFAVIRENZ]: the 50% cytotoxic concentration (CC50) at 120 h in series [27] is above 6340 nM.

For `Cc1ccnc2c1NC(=O)c1cccnc1N2C1CC1` [NEVIRAPINE], the CC50 at 120 h in series [27] was above 15000 nM. Besides, the EC50 was above 15000 nM in series [9] and 260 nM in series [13].

By EC50 is commonly meant the concentration needed to bring the measured effect to its halfway point. What is called CC50 is the concentration at which the toxic effect on the cells reaches its halfway point. For orientation: IC50 means the concentration that inhibits the measured activity by half.
